# From PubChem
# The list is not random: actives were taken first. Their share in the collection is about 2.7%.
# PAFAH1B2 FP inh: PAFAH1B2 enzyme inhibitors, primary screen, biochemical, fluorescence polarization, human; recombinant PAFAH1B2, FP-rhodamine activity probe; inhibition, % at 3.39 µM; hit rate 1.2% among 340,000;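 active means inhibition above the mean of all tested compounds plus 3 SD, cut at about 24% in these data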;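 further: 0% = enzyme with DMSO and 100% = wells lacking PAFAH1B2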
# PAFAH2 FP inh: PAFAH2 enzyme inhibitors, primary screen, biochemical, fluorescence polarization, human. hit rate 0.99% among 340,000. Platelet-activating factor acetylhydrolase 2, cytoplasmic (Homo sapiens), Q99487. inhibition, % at 3.39 µM. recombinant PAFAH2, FP-rhodamine activity probe;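 active means inhibition above the mean over all tested compounds plus 3 SD, cut at about 30% in these data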;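 further: inhibitors block probe labeling of enzyme so polarization drops; 0% = enzyme with DMSO and 100% = wells lacking PAFAH2 protein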
# ASAP1 GAP inh: inhibitors of human ASAP1 ArfGAP activity, primary screen, biochemical, fluorescence polarization | Arf-GAP with SH3 domain, ANK repeat and PH domain-containing protein 1 (Homo sapiens), … | inhibition, % at 16.5 µM | AID 624377, 2012 | hit rate 0.19% among 360,000 | ASAP1-stimulated ARF1 GTP hydrolysis, GDP FP detection; in the data active means inhibition above about 25%;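 further: 0% = vehicle with enzyme and substrate and 100% = no enzyme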
# PAFAH1B3 FP inh: PAFAH1B3 enzyme inhibitors, primary screen, biochemical, fluorescence polarization, human; recombinant PAFAH1B3, FP-rhodamine probe; inhibition, % at 3.39 µM; Platelet-activating factor acetylhydrolase IB subunit alpha1 (Homo sapiens), Q15102; hit rate 0.28% among 340,000;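 active means inhibition above the screen-wide average of all tested compounds plus 3 SD, cut at about 25% in these data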;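 further: 0% = enzyme with DMSO only and 100% = wells lacking PAFAH1B3 protein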
# Target sequence (Q15102 whole entry, looked up): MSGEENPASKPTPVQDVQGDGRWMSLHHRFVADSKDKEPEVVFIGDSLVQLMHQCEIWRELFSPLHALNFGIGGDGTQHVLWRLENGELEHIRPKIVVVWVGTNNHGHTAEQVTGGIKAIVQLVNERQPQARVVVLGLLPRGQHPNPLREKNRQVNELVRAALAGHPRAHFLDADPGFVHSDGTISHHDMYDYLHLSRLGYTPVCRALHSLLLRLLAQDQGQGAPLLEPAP
# pPAFAH FP inh: pPAFAH enzyme inhibitors, primary screen, biochemical, fluorescence polarization, human | inhibition, % at 3.39 µM | recombinant pPAFAH, FP-rhodamine probe fluorescence polarization | Platelet-activating factor acetylhydrolase (Homo sapiens), Q13093 | hit rate 1.5% among 330,000;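 active means inhibition above the mean inhibition across the screen plus 3 SD, cut at about 25% in these data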;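 further: inhibitors block binding of the rhodamine activity-based probe so polarization drops; 0% = enzyme with DMSO and 100% = wells lacking pPAFAH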
# Target sequence (Q13093 whole entry, looked up): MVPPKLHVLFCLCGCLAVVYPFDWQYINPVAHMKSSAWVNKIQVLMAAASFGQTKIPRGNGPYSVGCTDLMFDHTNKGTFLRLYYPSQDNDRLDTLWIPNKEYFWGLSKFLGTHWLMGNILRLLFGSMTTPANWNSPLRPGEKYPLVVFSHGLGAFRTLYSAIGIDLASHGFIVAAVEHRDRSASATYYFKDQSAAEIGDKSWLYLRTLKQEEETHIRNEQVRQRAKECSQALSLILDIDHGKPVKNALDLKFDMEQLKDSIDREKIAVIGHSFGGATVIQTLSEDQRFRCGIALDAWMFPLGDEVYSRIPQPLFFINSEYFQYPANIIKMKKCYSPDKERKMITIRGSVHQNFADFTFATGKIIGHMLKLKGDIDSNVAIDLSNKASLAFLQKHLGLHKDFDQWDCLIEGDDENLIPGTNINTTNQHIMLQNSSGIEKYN
# ARFGAP1 inhibitor: inhibitors of rat ARFGAP1 GAP activity, primary screen, biochemical, fluorescence polarization, GDP tracer. Arfgap1-stimulated ARF1 GTP hydrolysis, GDP FP detection. ADP-ribosylation factor GTPase-activating protein 1 (Rattus norvegicus), Q62848. AID 651572, 2012. inhibition, % at 16.5 µM. hit rate 0.26% among 360,000;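 active means inhibition above a per-plate limit, mean inhibition of low control wells plus 3 SD, cut at about 25% in these data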;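 further: 0% = DMSO wells with enzyme and 100% = wells lacking Arfgap1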
#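 Repeats: one replicate per compound; assay system: rat Arfgap1 catalytic domain, aa 1-136; times: enzyme reaction 120 min at 25 °C after 20 min preincubation; detection: FP of antibody-bound GDP Alexa 633 tracer, ex 620/em 688 nm; benchmarks: high control wells lacking Arfgap1, low control full reaction with DMSO; reagent: human ARF1(Δ1-17)-GTP substrate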
# ASAP1 GAP conf: ASAP1 GAP activity inhibitors, confirmation, biochemical, fluorescence polarization, human, triplicate; shares compounds with ASAP1 GAP inh; ASAP1-stimulated Arf1 GTPase, GDP fluorescence polarization; inhibition, % at 16.5 µM; hit rate 37% among 620;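 active means mean inhibition over triplicates exceeds the hit threshold derived for the earlier primary screening run, cut at about 25% in these data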
# * = called active by the depositor; · = not tested or not shown.
SMILES,PAFAH1B2 FP inh,PAFAH2 FP inh,ASAP1 GAP inh,PAFAH1B3 FP inh,pPAFAH FP inh,ARFGAP1 inhibitor,ASAP1 GAP conf
Oc1ccc(Cl)cc1-c1cc(-c2cccc(Br)c2)n[nH]1,-1.1,-8.0,27.7*,5.6,1.1,19.9,27.0*
COCCNC(=S)N=Nc1c(O)[nH]c2ccc([N+](=O)[O-])cc12,-0.8,3.9,29.6*,1.3,0.4,2.0,41.0*
CCOc1ccc(NC(=S)NC(=O)/C=C/c2ccc(OC)c(OC)c2)c([N+](=O)[O-])c1,2.4,3.0,35.0*,5.3,-5.8,-16.7,20.1
COC(=O)N1C[C@H](OC(=O)c2ccc(-c3ccccc3)cc2)[C@H]2C[C@@H]1c1ccccc1O2,·,·,-0.1,·,·,-0.8,·
Cc1cc(C(=O)CSc2nnc(N)s2)c(C)n1CCc1ccc(F)cc1,9.8,3.2,15.6,12.4,12.6,-4.5,·
COc1ccc(C(=O)CSc2nc(=O)n(Cc3cccnc3)c3c2CCC3)cc1,4.0,-1.3,25.9*,0.9,·,12.8,1.8
O=C(Nc1c(-c2ccc3c(c2)OCO3)[nH][nH]c1=O)c1ccccc1,·,·,30.3*,·,·,15.1,10.8
CC(=O)c1ccc(S(=O)(=O)NCC(=O)N2CCN(C/C=C/c3ccccc3)CC2)cc1,2.1,-6.1,28.3*,4.4,5.3,-2.5,0.7
Cc1ccc(NC(=O)c2ccc(NCC3CCCO3)c([N+](=O)[O-])c2)cc1Cl (stereo not drawn),4.2,2.9,34.4*,-0.3,-1.1,14.4,94.6*
CS(=O)(=O)N(Cc1ccc(Cl)cc1)c1ccc(C(=O)NCc2ccccn2)cc1,6.2,0.7,31.1*,4.1,4.3,7.0,8.7
CSCCNC(=O)C1(C)CCN1C(=O)CCc1ccccc1 (stereo not drawn),·,·,29.3*,·,·,-4.7,-0.3
CN(C(=O)[C@H]1O[C@@H](n2cnc(C(N)=O)n2)[C@H](O)[C@@H]1O)c1ccccc1,·,·,7.8,·,·,16.5,·
COc1ccc2oc(=O)c(-c3csc(Nc4cccc(O)c4)n3)cc2c1,39.6*,-2.1,31.6*,29.0*,23.3,17.0,47.8*
CCOC(=O)c1ccc(NC(=O)OC[C@@H]2CSCCS(=O)(=O)N2)cc1,·,·,-9.9,·,·,4.3,·
Cc1nnc2sc(-c3ccc(NC(=O)c4ccc(-c5ccc(Cl)cc5Cl)o4)cc3)nn12,-10.9,-20.3,111.8*,-22.2,2.4,20.1,55.5*
COc1ccc(N(C)C(=O)c2cc3c(s2)-c2ccccc2S(=O)(=O)C3)cc1,2.9,-5.7,-2.6,-1.6,-0.1,-0.4,·
NC1=NN(c2c(Cl)cc(Cl)cc2Cl)C(=O)C1,3.5,4.0,25.8*,5.3,·,-4.9,6.4
Cc1cccc(NC(=O)CSc2nc(-c3ccccc3)c(C#N)c(=O)[nH]2)c1C,4.0,6.7,-6.4,0.7,14.2,-6.8,·
O=C1OCC/C1=C\c1ccccc1,1.4,8.4,5.2,2.4,-5.5,3.5,·
CCCCCC(=O)N1C[C@@H](O)[C@H](n2cc(C3CC3)nn2)C[C@@H]1c1ccc(C)cc1,·,·,-1.6,·,·,-1.5,·
CCN(CC)S(=O)(=O)c1ccc2c(c1)nc(CCC(=O)OCc1c(C)noc1C)n2C,-1.4,9.8,6.9,1.7,-4.4,4.3,·
O=C(CN1C(=O)C2CC=CCC2C1=O)Nc1nc2ccc(F)cc2s1 (stereo not drawn),2.7,4.2,8.3,-2.6,4.8,-12.8,·
COC(=O)C1=C(C)N(Cc2ccccc2C(F)(F)F)C(=NCc2ccc3c(c2)OCO3)NC1c1ccccc1C(F)(F)F (stereo not drawn),·,·,15.9,·,·,5.8,·
COc1cccc(/C=N/n2c(N)c(S(=O)(=O)c3cccs3)c3nc4ccccc4nc32)c1OC,-3.6,-14.3,-6.3,-2.9,3.4,4.1,·
Cc1ccc(NC(=O)CSc2nnc(-c3ccc(S(=O)(=O)N4CCCC4)cc3)o2)cc1C,4.3,-15.7,30.7*,-8.3,1.4,-5.5,4.3
SMILES,PAFAH1B2 FP inh,PAFAH2 FP inh,ASAP1 GAP inh,PAFAH1B3 FP inh,pPAFAH FP inh,ARFGAP1 inhibitor,ASAP1 GAP conf
COc1ccc2oc(C(=O)OCC(=O)N3CCC(C)CC3)c(C)c2c1,1.2,-5.3,27.2*,1.4,2.1,14.6,15.4
Fc1cccc(F)c1/C=C/c1ccc2ccccc2n1,-2.6,-9.5,8.4,2.6,3.5,-4.3,·
CC1OC2CC(=O)OC2C2=C1C(=O)c1c(O)cccc1C2=O (stereo not drawn),·,·,36.8*,·,·,0.4,13.5
C=CCN=C1NC(c2ccccc2)C(C(=O)OC)=C(C)N1C (stereo not drawn),·,·,-2.1,·,·,-12.3,·
O=[N+]([O-])/C(C(=C(Cl)Cl)N1CCOCC1)=C1\NCCO1,0.8,13.0,0.5,2.0,5.1,3.7,·
O=C(C[n+]1cccc(C(=O)Nc2ccccc2)c1)c1ccc(Cl)cc1,·,·,25.3*,·,·,3.1,3.6
CN(C)C(=O)c1ccc(NC(=O)c2cc(-c3ccco3)nc3ccccc23)cc1,8.1,7.6,-8.8,13.1,·,-3.2,·
CCC(=O)N1CCN(c2ccc(-n3c(=O)ccc4cnc5ccc(-c6cnc7ccccc7c6)cc5c43)cc2C(F)(F)F)CC1,·,·,7.0,·,·,1.0,·
CCOc1cc(C2CC(=O)N3CN(C4CCCCC4)CSC3=C2C#N)ccc1O (stereo not drawn),3.7,7.6,25.9*,-2.7,-1.3,-15.2,3.4
CC1C=CCC2C(=O)N(c3ccccc3OC(=O)c3cccs3)C(=O)C12 (stereo not drawn),4.3,1.8,-0.1,-1.0,-1.9,-6.0,·
CCCN(C(=O)CSCc1ccc(C)cc1)c1c(N)n(Cc2ccccc2)c(=O)[nH]c1=O,·,·,11.0,·,·,-1.7,·
CC(=O)Nc1ccc(NCCc2ccco2)cc1,·,·,-2.2,·,·,-3.5,·
CCCCOc1ccc(CNC(=O)NS(=O)(=O)c2ccc(OCC)cc2)cc1,9.6,-7.6,-2.6,-1.4,3.8,3.8,·
